# Screens: PubChem, The Scripps Research Institute Molecular Screening Center
# VIM-2 inhibitor: VIM-2 metallo-beta-lactamase inhibitors, primary screen, biochemical, epi-absorbance readout, Pseudomonas aeruginosa enzyme; purified VIM-2, nitrocefin hydrolysis, epi-absorbance fluorescence; inhibition, % at 5.6 µM; 290,000 tested, 0.89% active; AID 1527, 2009;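 active = inhibition above the mean of all tested compounds plus 3 SD, cutoff set per screening run, cut at about 7.5% in these data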;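 also: red hydrolysis product quenches plate fluorescence so inhibitors raise well fluorescence; 0% = enzyme with DMSO and 100% = DMSO without enzyme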
# pPAFAH inh: pPAFAH enzyme inhibitors, primary screen, biochemical, fluorescence polarization, human. Platelet-activating factor acetylhydrolase (Homo sapiens), Q13093. recombinant pPAFAH, FP-rhodamine probe fluorescence polarization. inhibition, % at 3.39 µM. 330,000 tested, 1.5% active. AID 463082, 2010;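 active = inhibition above the mean inhibition across the screen plus 3 SD, cut at about 25% in these data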;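 also: inhibitors block binding of the rhodamine activity-based probe so polarization drops; 0% = enzyme with DMSO and 100% = wells lacking pPAFAH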
# PAFAH1B3 FP inh: PAFAH1B3 enzyme inhibitors, primary screen, biochemical, fluorescence polarization, human | AID 492972, 2010 | recombinant PAFAH1B3, FP-rhodamine probe | inhibition, % at 3.39 µM | 340,000 tested, 0.28% active | Platelet-activating factor acetylhydrolase IB subunit alpha1 (Homo sapiens), Q15102;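 active = inhibition above the screen-wide average of all tested compounds plus 3 SD, cut at about 25% in these data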;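 also: 0% = enzyme with DMSO only and 100% = wells lacking PAFAH1B3 protein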
# PAFAH1B2 inh: PAFAH1B2 enzyme inhibitors, primary screen, biochemical, fluorescence polarization, human. recombinant PAFAH1B2, FP-rhodamine activity probe. AID 492953, 2010. Platelet-activating factor acetylhydrolase IB subunit alpha2 (Homo sapiens), P68402. inhibition, % at 3.39 µM. 340,000 tested, 1.2% active;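 active = inhibition above the mean of all tested compounds plus 3 SD, cut at about 24% in these data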;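 also: 0% = enzyme with DMSO and 100% = wells lacking PAFAH1B2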
# Target sequence (P68402 whole entry, looked up): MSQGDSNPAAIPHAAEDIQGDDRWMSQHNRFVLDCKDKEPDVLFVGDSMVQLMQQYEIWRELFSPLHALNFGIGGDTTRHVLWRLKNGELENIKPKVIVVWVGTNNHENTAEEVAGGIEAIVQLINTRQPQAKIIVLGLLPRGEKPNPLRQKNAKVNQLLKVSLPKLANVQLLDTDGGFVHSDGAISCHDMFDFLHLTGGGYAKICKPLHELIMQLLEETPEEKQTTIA
# PAFAH2 FP inh: PAFAH2 enzyme inhibitors, primary screen, biochemical, fluorescence polarization, human | Platelet-activating factor acetylhydrolase 2, cytoplasmic (Homo sapiens), Q99487 | recombinant PAFAH2, FP-rhodamine activity probe | inhibition, % at 3.39 µM | 340,000 tested, 0.99% active | AID 492956, 2010;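 active = inhibition above the mean over all tested compounds plus 3 SD, cut at about 30% in these data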;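 also: inhibitors block probe labeling of enzyme so polarization drops; 0% = enzyme with DMSO and 100% = wells lacking PAFAH2 protein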
# IMP-1 inhibitor: IMP-1 metallo-beta-lactamase inhibitors, primary screen, biochemical, epi-absorbance readout, Pseudomonas aeruginosa enzyme; metallo-beta-lactamase IMP-1 (Pseudomonas aeruginosa); purified IMP-1, nitrocefin hydrolysis, epi-absorbance fluorescence; inhibition, % at 5.6 µM; 290,000 tested, 0.45% active; AID 1556, 2009;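 active = inhibition above the mean plus 3 SD of all compounds in the same screening run, cut at about 4.5% in these data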;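 also: 0% = IMP-1 with DMSO and 100% = DMSO wells lacking enzyme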
#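 system = purified recombinant IMP-1 beta-lactamase | amount = 0.2 nM IMP-1, as dispensed | medium = HEPES buffer pH 7.1 with ZnSO4 and Brij 35 | times = 25 °C, 15 min preincubation, 25 min reaction | detection = plate fluorescence quenching by hydrolysis product, ex 480/em 530 nm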
# Starred values were filed as active, the others as inactive; . = no result shown. This is a sample that favours compounds with a hit; in the whole collection about 3.6% have one here.
SMILES,VIM-2 inhibitor,pPAFAH inh,PAFAH1B3 FP inh,PAFAH1B2 inh,PAFAH2 FP inh,IMP-1 inhibitor
CCCc1cc(C(=O)NCc2cccnc2)no1,-3,0,6,0,-8,-5
C=CCSc1nc2ccccc2n2cnnc12,10*,5,0,-1,-3,-1
COc1cc(S(=O)(=O)N2CCCN(C)CC2)ccc1NC(C)=O,0,0,2,9,11,-2
Cc1c(OCC(=O)NCC(O)c2ccccc2)ccc2c3c(c(=O)oc12)CCCC3 (configuration not stated),9.3*,3,7,7,2,-3
CC12CCC(c3c(CO)nn(-c4ccccc4)c31)C2(C)C (configuration not stated),-3,3,1,2,6,1
Cc1cc(=O)c2c(o1)C(=O)c1occc1C2=O,.,.,47*,26*,38*,.
O=C(OCCOc1ccc(Br)cc1)c1ccc(Cl)nc1,-2,1,9,26*,2,-3
CC1CCCC(C)N1C(=O)COC(=O)CNC(=O)c1ccc(Cl)cc1Cl (configuration not stated),.,2,3,5,4,.
